Assay results taken from ChEMBL document CHEMBL1148142, “New metabolites from sponge-derived fungi Curvularia lunata and Cladosporium herbarum” (J Nat Prod, 2002).
Activity calls are given as the source filed them. No cut-off for these calls is given here.

Key:
[1] = test system: Staphylococcus aureus; assay: Antibacterial activity against Staphylococcus aureus ATCC 25923 at 10 ug/disk by agar plate diffusion assay; type: functional; conditions: read-out: IZ
Summary of the method: (§1)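 Paper disks (5.5 mm) loaded with 5 or 10 μg of pure compound, laid on agar plates seeded with the test organism. Plates incubated 24 h at 37 °C, then inspected for inhibition zones.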

[2] = test system: Bacillus subtilis; assay: Antibacterial activity against Bacillus subtilis 168 at 10 ug/disk by agar plate diffusion assay; type: functional; conditions: read-out: IZ; summary of the method: as §1
[3] = test system: Candida albicans; assay: Antifungal activity against Candida albicans at 10 ug/disk by agar plate diffusion assay; type: functional, organism-based; summary of the method: as §1
[4] = test system: Escherichia coli; assay: Antibacterial activity against Escherichia coli ATCC 25922 at 10 ug/disk by agar plate diffusion assay; type: functional; conditions: read-out: IZ; summary of the method: as §1
[5] = test system: Staphylococcus aureus; assay: Antibacterial activity against Staphylococcus aureus ATCC 25923 at 5 ug/disk by agar plate diffusion assay; type: functional; conditions: read-out: IZ; summary of the method: as §1
[6] = test system: Escherichia coli; assay: Antibacterial activity against Escherichia coli ATCC 25922 at 5 ug/disk by agar plate diffusion assay; type: functional; conditions: read-out: IZ; summary of the method: as §1
[7] = test system: Escherichia coli; assay: Antibacterial activity against Escherichia coli HBI 101 at 5 ug/disk by agar plate diffusion assay; type: functional; conditions: read-out: IZ; summary of the method: as §1
[8] = test system: Bacillus subtilis; assay: Antibacterial activity against Bacillus subtilis 168 at 5 ug/disk by agar plate diffusion assay; type: functional; conditions: read-out: IZ; summary of the method: as §1
[9] = test system: Escherichia coli; assay: Antibacterial activity against Escherichia coli HBI 101 at 10 ug/disk by agar plate diffusion assay; type: functional; conditions: read-out: IZ; summary of the method: as §1
[10] = test system: Candida albicans; assay: Antifungal activity against Candida albicans at 5 ug/disk by agar plate diffusion assay; type: functional, organism-based; summary of the method: as §1
[11] = test system: HL-60; assay: Cytotoxicity against human HL60 cells; type: functional, cell-based

| Structure (SMILES) | zone of inhibition at 10 µg/disc [1] [mm] | zone of inhibition at 10 µg/disc [2] [mm] | Activity [3] | zone of inhibition at 10 µg/disc [4] [mm] | zone of inhibition at 5 µg/disc [5] [mm] | zone of inhibition at 5 µg/disc [6] [mm] | zone of inhibition at 5 µg/disc [7] [mm] | zone of inhibition at 5 µg/disc [8] [mm] | zone of inhibition at 10 µg/disc [9] [mm] | Activity [10] | Activity [11] |
| --- | --- | --- | --- | --- | --- | --- | --- | --- | --- | --- | --- |
| COc1cc(O)c2c(c1)C(=O)C13C(=C(O)C4[C@@H](O)C1C1[C@H](O)C3C(O)=C3C(=O)c5c(O)cc(OC)cc5C(=O)C341)C2=O (stereo partly specified) [CYTOSKYRIN A] | 10 | 12 | inactive | 11 | 8.5 | 9 | 8 | 8 | 9 | inactive |  |
| COc1cc(O)c2c(c1)C(=O)c1cc(O)cc(O)c1C2=O [LUNATIN] | 10 | 9 | inactive | 11 | 8.5 | 9 | 8 | 7.5 | 10.5 | inactive |  |
| O=C(O)CC1OC(=O)c2c(O)cc(O)cc21 (stereo unspecified) |  |  |  |  |  |  |  |  |  |  | Not toxic |
